Assay results: ChEMBL document CHEMBL1134692, “QSAR study on the contribution of log P and E(s) to the in vitro antiprotozoal activity of glutathione derivatives” (J Med Chem, 2001); call rule not given here

Tests used:
[1] = Partition coefficient (logP); assay type: physicochemical; settings: octanol/water
Leishmania donovani [2] = experiment: Inhibitory activity against Leishmania donovani; assay type: functional; settings: read-out: ED50 (the source's name)
Outline: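 Starch-elicited peritoneal macrophages from female CD1 mice were plated at 4 × 10^4/well in RPMI-1640 with 10% HIFCS. After 24 h they were infected at 10:1 with L. donovani amastigotes (MHOM/ET/67/L82, hamster-passaged). Drug was given as a 3-fold dilution series in quadruplicate for 5 days. Activity was scored as the percentage of macrophages cleared of amastigotes. Sodium stibogluconate control.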

[3] = Evaluated for its inhibitory activity against KB cells; assay type: functional; settings: Homo sapiens, read-out: ED50 (the source's name)
Outline: (§1)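 KB cells (human oral pharyngeal carcinoma) grown in RPMI with 10% calf foetal serum at 37 °C, 5% CO2 in humidified air. Exposed to compound for 3 days under the same conditions, then viability read by Alamar Blue assay; ED50 reported.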

Leishmania donovani [4] = experiment: (§2) Percent decrease in viable parasitesrelative to the control at 30 uM; assay type: functional
Outline: (§3)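 Single concentration of 30 μM in the intracellular amastigote macrophage assays. Inhibition is expressed as the percent decrease in viable parasites relative to untreated control.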

[5] = test system: Trypanosoma brucei brucei; experiment: Inhibitory activity against Trypanosoma brucei; assay type: functional; settings: read-out: ED50 (the source's name)
Outline: (§4)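 T. b. brucei S427 bloodstream trypomastigotes kept in HMI-18 with 20% heat-inactivated FCS at 37 °C, 5% CO2. Parasites at 2 × 10^5/mL were mixed 1:1 with compound, run in triplicate as a 3-fold dilution series from 30 μM top. Incubated 3 days at 37 °C; Alamar Blue read-out on day 3 gave ED50. Pentamidine positive control.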

[6] = Relative toxicity was evaluated as ED50 for KB cell line to that of ED50 for T.B. brucei; assay type: organism-based; settings: trypanosoma brucei brucei, KB cells versus Trypanosoma brucei brucei; read-out: Relative toxicity
Outline: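 Ratio of ED50 against KB cells to ED50 against T. b. brucei bloodstream forms, each from the 3-day Alamar Blue assays.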

Trypanosoma cruzi [7] = experiment: Evaluated for its inhibitory activity against Trypanosoma cruzi; NA= not active at 30 umol; assay type: functional, organism-based
Outline: (§5)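 Starch-elicited female CD1 mouse peritoneal macrophages (4 × 10^4/well, RPMI-1640, 10% HIFCS) were infected after 24 h at 5:1 with T. cruzi Y trypomastigotes derived from MDCK cultures. Drug was applied as a 3-fold dilution series in quadruplicate for 3 days. Activity was the percentage of macrophages cleared of amastigotes. Nifurtimox control.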

[8] = test system: Trypanosoma brucei brucei; experiment: Compound was evaluated for its inhibitory activity against Trypanosoma brucei; NA= not active at 30 umol; assay type: functional, organism-based; outline: as §4
Leishmania donovani [9] = experiment: (§6) Percent decrease in viable parasitesrelative to the control; assay type: functional; outline: as §3
Trypanosoma cruzi [10] = experiment: Evaluated for its inhibitory activity against Trypanosoma cruzi; assay type: functional; settings: read-out: ED50 (the source's name); outline: as §5
Trypanosoma cruzi [11] = experiment: as §6; assay type: functional; outline: as §3
Trypanosoma cruzi [12] = experiment: as §2; assay type: functional; outline: as §3
Homo sapiens = organism: Homo sapiens; experiment: Compound was evaluated for its inhibitory activity against KBcells; assay type: functional; outline: as §1

Compound	logP [1]	EC50 (Leishmania donovani [2]) [µM]	EC50 [3] [µM]	EC50 [5] [µM]	EC50 (Trypanosoma cruzi [10]) [µM]	inhibition at 30 µM (Leishmania donovani [4]) [%]	selectivity ratio [6]	Activity against T. cruzi (Trypanosoma cruzi [7])	NA [8]	Inhibition (Leishmania donovani [9]) [%]	Inhibition (Trypanosoma cruzi [11]) [%]	inhibition at 30 µM (Trypanosoma cruzi [12]) [%]	ED50 (Homo sapiens) [µM]
CC(C)OC(=O)CNC(=O)C(CSc1ccc([N+](=O)[O-])cc1[N+](=O)[O-])NC(=O)CCC(NC(=O)OCc1ccccc1)C(=O)O (configuration not stated)	2.23							not active at 30 umol	not active at 30 umol				
CCCCCCOC(=O)CNC(=O)C(CSc1ccc([N+](=O)[O-])cc1[N+](=O)[O-])NC(=O)CCC(NC(=O)OCc1ccccc1)C(=O)OCCCCCC (configuration not stated)	7.02	> 30	109	5.8	> 30		18.8				36		
O=C(CCC(NC(=O)OCc1ccccc1)C(=O)OCCF)NC(CSc1ccc([N+](=O)[O-])cc1[N+](=O)[O-])C(=O)NCC(=O)OCCF (configuration not stated)	2.97	> 30	15.2	21.8	> 30		0.99			26	8		
O=C(CCC(NC(=O)OCc1ccccc1)C(=O)OCCCCCl)NC(CSc1ccc([N+](=O)[O-])cc1[N+](=O)[O-])C(=O)NCC(=O)OCCCCCl (configuration not stated)	5.56	> 30	0.38	3.05	28		0.12						
CCC(C)OC(=O)CNC(=O)C(CSc1ccc([N+](=O)[O-])cc1[N+](=O)[O-])NC(=O)CCC(NC(=O)OCc1ccccc1)C(=O)OC(C)CC (configuration not stated)	4.91	> 30	> 300	2		36	150						
CCCCCOC(=O)CNC(=O)C(CSc1ccc([N+](=O)[O-])cc1[N+](=O)[O-])NC(=O)CCC(NC(=O)OCc1ccccc1)C(=O)OCCCCC (configuration not stated)	6.04	> 30		0.38	6.7		789						> 300
CCCC(CC)OC(=O)CNC(=O)C(CSc1ccc([N+](=O)[O-])cc1[N+](=O)[O-])NC(=O)CCC(NC(=O)OCc1ccccc1)C(=O)OC(CC)CCC (configuration not stated)	6.87												
CCCC(C)OC(=O)CNC(=O)C(CSc1ccc([N+](=O)[O-])cc1[N+](=O)[O-])NC(=O)CCC(NC(=O)OCc1ccccc1)C(=O)OC(C)CCC (configuration not stated)	5.89	> 30	393	3.34	> 30	25	118					17	
CCCOC(=O)CNC(=O)C(CSc1ccc([N+](=O)[O-])cc1[N+](=O)[O-])NC(=O)CCC(NC(=O)OCc1ccccc1)C(=O)O (configuration not stated)	2.31	> 30						not active at 30 umol	not active at 30 umol				
O=C(CCC(NC(=O)OCc1ccccc1)C(=O)OC1CCCCC1)NC(CSc1ccc([N+](=O)[O-])cc1[N+](=O)[O-])C(=O)NCC(=O)OC1CCCCC1 (configuration not stated)	6.65		51	0.21			243						
CCCCC(C)OC(=O)CNC(=O)C(CSc1ccc([N+](=O)[O-])cc1[N+](=O)[O-])NC(=O)CCC(NC(=O)OCc1ccccc1)C(=O)OC(C)CCCC (configuration not stated)	6.87	> 30	178	5.2	> 30	6	46					21	
CC(C)CC(C)OC(=O)CNC(=O)C(CSc1ccc([N+](=O)[O-])cc1[N+](=O)[O-])NC(=O)CCC(NC(=O)OCc1ccccc1)C(=O)OC(C)CC(C)C (configuration not stated)	6.73	> 30	43.2	0.25	> 30	8	173					31	
O=C(CCC(NC(=O)OCc1ccccc1)C(=O)OCCCCl)NC(CSc1ccc([N+](=O)[O-])cc1[N+](=O)[O-])C(=O)NCC(=O)OCCCCl (configuration not stated)	4.58	> 30	0.39	1.05	> 30		0.8				35		

More lines, main results first:

logP [1]	EC50 (Leishmania donovani [2]) [µM]	EC50 [3] [µM]	EC50 [5] [µM]	EC50 (Trypanosoma cruzi [10]) [µM]	Compound	inhibition at 30 µM (Leishmania donovani [4]) [%]	selectivity ratio [6]	Activity against T. cruzi (Trypanosoma cruzi [7])	NA [8]	Inhibition (Leishmania donovani [9]) [%]	Inhibition (Trypanosoma cruzi [11]) [%]	inhibition at 30 µM (Trypanosoma cruzi [12]) [%]	ED50 (Homo sapiens) [µM]
1.32	> 30				COC(=O)CNC(=O)C(CSc1ccc([N+](=O)[O-])cc1[N+](=O)[O-])NC(=O)CCC(NC(=O)OCc1ccccc1)C(=O)O (configuration not stated)								
5.89	> 30	213	3.74		CCC(CC)OC(=O)CNC(=O)C(CSc1ccc([N+](=O)[O-])cc1[N+](=O)[O-])NC(=O)CCC(NC(=O)OCc1ccccc1)C(=O)OC(CC)CC (configuration not stated)	17	57						
1.82	> 30				CCOC(=O)CNC(=O)C(CSc1ccc([N+](=O)[O-])cc1[N+](=O)[O-])NC(=O)CCC(NC(=O)OCc1ccccc1)C(=O)O (configuration not stated)								
7.71	> 30	> 300	34.8		CC(C)CCC(C)OC(=O)CNC(=O)C(CSc1ccc([N+](=O)[O-])cc1[N+](=O)[O-])NC(=O)CCC(NC(=O)OCc1ccccc1)C(=O)OC(C)CCC(C)C (configuration not stated)	70	> 9						
2.72	20		20		CCC(C)OC(=O)CNC(=O)C(CSc1ccc([N+](=O)[O-])cc1[N+](=O)[O-])NC(=O)CCC(NC(=O)OCc1ccccc1)C(=O)O (configuration not stated)			not active at 30 umol					
2.8	> 30		10.3	> 30	CCCCOC(=O)C(CCC(=O)NC(CSc1ccc([N+](=O)[O-])cc1[N+](=O)[O-])C(=O)NCC(=O)O)NC(=O)OCc1ccccc1 (configuration not stated)					12			
8.99	> 30	95.3			CCCCCCCCOC(=O)CNC(=O)C(CSc1ccc([N+](=O)[O-])cc1[N+](=O)[O-])NC(=O)CCC(NC(=O)OCc1ccccc1)C(=O)OCCCCCCCC (configuration not stated)			not active at 30 umol	not active at 30 umol	11			
1.56	20	0.7	10		COCCOC(=O)CNC(=O)C(CSc1ccc([N+](=O)[O-])cc1[N+](=O)[O-])NC(=O)CCC(NC(=O)OCc1ccccc1)C(=O)OCCOC (configuration not stated)		0.07						
5.67	29.6	50.5	0.18	> 30	O=C(CCC(NC(=O)OCc1ccccc1)C(=O)OC1CCCC1)NC(CSc1ccc([N+](=O)[O-])cc1[N+](=O)[O-])C(=O)NCC(=O)OC1CCCC1 (configuration not stated)		280					30	
5.75	13.4	245	6	< 30	CC(C)C(C)OC(=O)CNC(=O)C(CSc1ccc([N+](=O)[O-])cc1[N+](=O)[O-])NC(=O)CCC(NC(=O)OCc1ccccc1)C(=O)OC(C)C(C)C (configuration not stated)		24					64	
3.6	9.92	49.5	0.49		O=C(CCC(NC(=O)OCc1ccccc1)C(=O)OCCCl)NC(CSc1ccc([N+](=O)[O-])cc1[N+](=O)[O-])C(=O)NCC(=O)OCCCl (configuration not stated)		101						
3.93	7.8	269	20		CC(C)OC(=O)CNC(=O)C(CSc1ccc([N+](=O)[O-])cc1[N+](=O)[O-])NC(=O)CCC(NC(=O)OCc1ccccc1)C(=O)OC(C)C (configuration not stated)		13.5	not active at 30 umol					
